Test results reported in ChEMBL document CHEMBL1121519, “Basic antiinflammatory compounds. N,N',N''-Trisubstituted guanidines” (J Med Chem, 1980).

Key:
[1] = Lethal dose in mice determined by Litchfield and Wilcoxon methods after peroral administration.; format: toxicity, organism-based; settings: mouse, in vivo, po
How it was run: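 Median lethal dose found after oral dosing of mice, four mice per dose level, and calculated by the Litchfield–Wilcoxon method.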

Rattus norvegicus [2] = test: Total score is the sum of scores obtained in the adjuvant arthritis, acute toxicity, carrageenan edema, and prostaglandin synthetase assay; format: functional
[3] = biological target: T1, Cyclooxygenase (Bos taurus) (UniProt O62664+O62698); test: Inhibition of prostaglandin synthetase in bovine seminal vesicle microsomes using Beckman liquid scintillation counter at 10 e-5 M; settings: Microsome
Rattus norvegicus [4] = organism: Rattus norvegicus; test: Tested for inhibition in the rat paw injected with carrageenan.; format: functional; set-up: concentration or dose not given beside the values
[5] = Toxic score (3) was measured as lethal dose in orally administered mice; format: toxicity, organism-based; settings: mouse, in vivo, po
How it was run: (§1)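 Score derived from mouse oral LD50 (Litchfield–Wilcoxon, four mice per dose), in mg/kg: >1000 = 3; 500-1000 = 2; <500 = 1.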

Rattus norvegicus [6] = organism: Rattus norvegicus; test: Average percent inhibition (arthritis score=1) of the swelling of both injected and non injected paw was measured; […]; format: functional
Rattus norvegicus [7] = organism: Rattus norvegicus; test: Tested for inhibition in the rat paw not injected with […].; format: functional; set-up: concentration or dose not given beside the values
How it was run: (§2)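 Adjuvant-induced arthritis, female Lewis rats, six per group: M. butyricum in mineral oil (3 mg/mL, 0.1 mL) injected into right hind paw plantar tissue. Daily oral dosing from adjuvant day to day 28, 10 or 5 (mg/kg)/day according to mouse oral LD50 (≥1000 or <1000 mg/kg). Injected and noninjected paw swelling read by mercury-displacement plethysmometry on day 28.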

Rattus norvegicus [8] = test: Tested for percent enhancement of carrageenan paw edema in rat, administered orally at a dose of one tenth of oral lethal dose in mice; format: functional
How it was run: (§3)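 1 h later, 0.1 mL of 1% carrageenan was injected into the right hind-paw plantar tissue. Paw swelling was measured by mercury-displacement plethysmometry 3 h after carrageenan, compared with controls.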

Rattus norvegicus [9] = test: Percent inhibition of carrageenan paw edema in rat, administered orally at a dose of one tenth of oral lethal dose in mice; format: functional; how it was run: as §3
[10] = biological target: T1, Cyclooxygenase (Bos taurus); test: Tested for Prostaglandin synthetase inhibition in Bovine seminal vesicle microsomes using Beckman liquid scintillation counter at 10 e-5 M; format: functional; settings: Microsome
Rattus norvegicus [11] = organism: Rattus norvegicus; test: Tested for enhancement in the rat paw injected with carrageenan.; format: functional
Rattus norvegicus [12] = organism: Rattus norvegicus; test: Average percent inhibition (arthritis score=0) of the swelling of both injected and non injected paw was measured; format: functional
How it was run: (§4)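 Adjuvant arthritis in inbred female Lewis rats, groups of six, acclimatized 2 weeks. Arthritis induced by injecting 0.1 mL M. butyricum in mineral oil (3 mg/mL) into right hind paw plantar tissue. Oral dosing daily from adjuvant day to day 28: 10 (mg/kg)/day if mouse oral LD50 ≥1000 mg/kg, else 5 (mg/kg)/day. Swelling of injected and noninjected paws measured day 28 by mercury-displacement plethysmometry; mean percent inhibition scored 0–3.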

[13] = biological target: T1, Cyclooxygenase (Bos taurus); test: Tested for Prostaglandin Synthetase inhibition in Bovine seminal vesicle microsomes using Beckman liquid scintillation counter at 10 e-5 M; settings: Microsome
Rattus norvegicus [14] = organism: Rattus norvegicus; test: Tested for enhancement in the rat paw not injected with carrageenan.; format: functional
Rattus norvegicus [15] = organism: Rattus norvegicus; test: Average percent inhibition (arthritis score=1) of the swelling of both injected and non injected paw was measured;values ranges from: […]-[…]; format: functional
Rattus norvegicus [16] = organism: Rattus norvegicus; test: Average percent inhibition of the swelling of both injected and non injected paw was measured; […]; format: functional
[17] = Toxic score (1) was measured as lethal dose in orally administered mice; format: toxicity, organism-based; settings: in vivo, po; how it was run: as §1
Rattus norvegicus [18] = organism: Rattus norvegicus; test: Average percent inhibition (arthritis score=3) of the swelling of both injected and non injected paw was measured; format: functional; how it was run: as §4
Rattus norvegicus [19] = test: Tested for inhibition at the dose of 5(mg/kg)/day in the rat paw not injected with carrageenan.; format: functional; settings: in the assay text read “adjuvant” for “carrageenan”; how it was run: as §2
Rattus norvegicus [20] = organism: Rattus norvegicus; test: Average percent inhibition (arthritis score)of the swelling of both injected and non injected paw was measured; format: functional; how it was run: as §4
Rattus norvegicus [21] = test: Tested for percent inhibition of carrageenan paw edema in rat, administered orally at a dose of one tenth of oral lethal dose in mice; format: functional
How it was run: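 Sprague-Dawley rats fasted 18 h; compound suspended in 0.5% carboxymethylcellulose, given orally 1 h before 0.1 mL of 1% carrageenan suspension injected into the plantar tissue of the right hind paw. Paw swelling measured by mercury-displacement plethysmometry 3 h after carrageenan, treated versus controls. Mouse oral LD50 was from the Litchfield-Wilcoxon method with four mice per dose.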

Rattus norvegicus [22] = test: Effective dose against analgesic activity (peroral administration); format: functional; settings: po
Rattus norvegicus [23] = test: Minimum effective dose against adjuvant arthritis on administration); format: functional; settings: read-out: MED
How it was run: (§5)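 Female Lewis rats given adjuvant arthritis by plantar M. butyricum in mineral oil. Oral daily dosing either from adjuvant day to day 28 (continuous), day 16 to day 28 (therapeutic), or day 5 pre- to day 5 postadjuvant (prophylactic). MED: lowest dose producing significant (p < 0.05) inhibition of noninjected paw swelling on day 28, by plethysmometry.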

Rattus norvegicus [24] = test: Effective dose against carrageenan edema(peroral administration); format: functional; settings: po
How it was run: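 Sprague-Dawley rats fasted 18 h, dosed orally in 0.5% carboxymethylcellulose suspension 1 h before 0.1 mL of 1% carrageenan into right hind paw plantar tissue. Paw swelling in treated versus control rats measured 3 h post-carrageenan by mercury-displacement plethysmometry; ED50 given in mg/kg po.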

Rattus norvegicus [25] = test: Effective dose against nystatin edema(peroral administration); format: functional; settings: po
Rattus norvegicus [26] = organism: Rattus norvegicus; test: Minimum effective dose is the lowest dose preventing any futher increase in body temperature; format: functional; settings: read-out: MED
How it was run: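 Antipyretic test, oral dosing; MED defined as the lowest dose preventing any further increase of body temperature.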

Rattus norvegicus [27] = test: Effective dose against gastroulcerogenic activity (peroral administration); format: functional; settings: po
How it was run: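 Groups of six Sprague-Dawley rats given oral doses once daily for 3 days; inner stomach surface examined for lesions 24 h after last dose. ED50 is the dose giving macroscopically visible lesions in 50% of rats.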

Rattus norvegicus [28] = test: Minimum effective dose against adjuvant arthritis on therapeutic dosing (peroral administration); format: functional; settings: po, read-out: MED; how it was run: as §5
Rattus norvegicus [29] = test: Minimum effective dose against adjuvant arthritis on prophylactic dosing (peroral administration); format: functional; settings: po, read-out: MED; how it was run: as §5

Structure (SMILES) | LD50 [1] [mg/kg] | Total score (Rattus norvegicus [2]) | inhibition [3] [%] | Inhibition (Rattus norvegicus [4]) [%] | LD50 [5] [mg/kg] | Inhibition (Rattus norvegicus [7]) [%] | Inhibition (Rattus norvegicus [9]) [%] | other results
CCOC(=O)c1csc(/N=C(\Nc2cc(C)nc3ccccc23)NC2CCCCC2)n1 | > 1000 | 7 | 89.8 | 4 | > 1000 | 24 | – | Inhibition (Rattus norvegicus [6]): 29%; Enhancement (Rattus norvegicus [8]): 1%
CC(C)(C)/N=C(/Nc1nccs1)Nc1cccnc1Cl | > 1000 | – | – | – | – | – | 19 | inhibition [10]: 10.1%
Cc1cc(N/C(=N/C(C)(C)C)NC2NC=CS2)c2ccccc2n1 (centres undefined) | 200 | – | – | – | – | – | 41 | inhibition [10]: 1.3%
Cc1ccc2nc(C)cc(N/C(=N/C3CCCCC3)Nc3nccs3)c2c1 | > 1000 | 6 | 0.6 | – | > 1000 | 0 | 65 | Enhancement (Rattus norvegicus [11]): 21%; Inhibition (Rattus norvegicus [12]): <10%
Cc1cc(N/C(=N/C2CCCCC2)NC2NC=CS2)c2ccccc2n1 (centres undefined) | > 1000 | – | – | – | – | – | 33 | inhibition [13]: 12.6%
Cc1cc(N/C(=N/C2CCCCC2)Nc2nc3ccccc3s2)c2ccccc2n1 | > 1000 | 6 | 76.1 | – | > 1000 | – | 1 | Enhancement (Rattus norvegicus [11]): 7%; Inhibition (Rattus norvegicus [12]): <10%; Enhancement (Rattus norvegicus [14]): 4%
CC(C)(C)/N=C(\Nc1nccs1)Nc1cc(C(F)(F)F)nc2ccccc12 | > 1000 | 7 | 75.4 | – | > 1000 | 2 | 28 | Enhancement (Rattus norvegicus [11]): 6%; Inhibition (Rattus norvegicus [12]): <10%
Cc1cc(N/C(=N\CC(C)(C)C)Nc2nccs2)c2ccccc2n1 | 600 | 7 | 31.1 | 31 | – | 29 | 66 | Inhibition (Rattus norvegicus [15]): 29%
Cc1cc(N/C(=N/C(C)(C)C)Nc2cccs2)c2ccccc2n1 | > 1000 | 8 | 37.2 | 16 | > 1000 | 26 | 73 | Inhibition (Rattus norvegicus [16]): 29%
Cc1cc(N/C(=N\C(C)(C)C)Nc2nccs2)c2ccccc2n1 | 200 | 8 | 100 | – | – | – | 34 | LD50 [17]: < 500 mg/kg; Inhibition (Rattus norvegicus [18]): >=50%; Inhibition (Rattus norvegicus [19]): 60%
CCCCCCCCCC/N=C(\Nc1nccs1)Nc1cc(C)nc2ccccc12 | > 1000 | – | – | – | – | – | 4 | inhibition [10]: 4.5%
CCCC/N=C(/Nc1nccs1)Nc1cc(C)nc2ccccc12 | 800 | 6 | 0.6 | – | – | – | 89 | Inhibition (Rattus norvegicus [19]): 34%; Inhibition (Rattus norvegicus [15]): 29%
CC(C)(C)/N=C(/Nc1nccs1)Nc1cccc2ccccc12 | > 1000 | – | 6.9 | – | – | – | – | Enhancement (Rattus norvegicus [8]): 19%
CC(C)(C)/N=C(\Nc1ccc2ccccc2c1)Nc1nccs1 | > 1000 | – | 1.7 | – | – | – | – | Enhancement (Rattus norvegicus [8]): 17%
Cc1cc(N/C(=N/C2CCCCC2)Nc2nc3ccccc3[nH]2)c2ccccc2n1 | > 1000 | – | 7.2 | – | – | – | – | Enhancement (Rattus norvegicus [8]): 13%
Cc1csc(/N=C(\Nc2cc(C)nc3ccccc23)NC(C)(C)C)n1 | 600 | 9 | 95.1 | 53 | > 1000 | 59 | 31 | Inhibition (Rattus norvegicus [18]): >=50%
Cc1cc(N/C(=N/C2CCCCC2)Nc2nc(C)c(C)s2)c2ccccc2n1 | > 1000 | 8 | 87.9 | 7 | > 1000 | – | 54 | Inhibition (Rattus norvegicus [20]): <10%; Enhancement (Rattus norvegicus [14]): 63%
CCCCC/N=C(\Nc1nccs1)Nc1cc(C)nc2ccccc12 | 400 | 7 | -37 | 19 | > 1000 | – | 62 | Enhancement (Rattus norvegicus [14]): 4%; Inhibition (Rattus norvegicus [15]): 29%
Cc1cc(N/C(=N/c2ccccc2)Nc2nccs2)c2ccccc2n1 | > 1000 | 10 | 83.8 | 46 | > 1000 | 47 | 59 | Inhibition (Rattus norvegicus [16]): 49%
COc1ccc2c(c1)c(CC(=O)O)c(C)n2C(=O)c1ccc(Cl)cc1 [INDOMETHACIN] | 24.3 | – | – | – | – | – | – | LD50 (Rattus norvegicus [21]): 12 mg/kg; ED50 (Rattus norvegicus [22]): 6.5 mg/kg; minimal effective dose (Rattus norvegicus [23]): 1 mg/kg; ED50 (Rattus norvegicus [24]): 3.5 mg/kg; ED50 (Rattus norvegicus [25]): > 6 mg/kg; minimal effective dose (Rattus norvegicus [26]): 1.6 mg/kg; ED50 (Rattus norvegicus [27]): 4.6 mg/kg; minimal effective dose (Rattus norvegicus [28]): < 1 mg/kg; minimal effective dose (Rattus norvegicus [29]): 2 mg/kg
Cc1cc(N/C(=N/C2CCCCCCC2)Nc2nccs2)c2ccccc2n1 | > 1000 | 9 | 55.1 | 21 | > 1000 | – | 62 | Enhancement (Rattus norvegicus [14]): 8%; Inhibition (Rattus norvegicus [6]): 29%
CCC(C)(C)/N=C(/Nc1nccs1)Nc1cc(C)nc2ccccc12 | 400 | 9 | 100 | 59 | – | 55 | 53 | LD50 [17]: < 500 mg/kg; Inhibition (Rattus norvegicus [20]): >=50%
